Test results as given in ChEMBL document CHEMBL5678817, “FTBMT, a Novel and Selective GPR52 Agonist, Demonstrates Antipsychotic-Like and Procognitive Effects in Rodents, Revealing a Potential Therapeutic Agent for Schizophrenia” (J Pharmacol Exp Ther, 2017).
The source made the active and inactive calls. The calls are words filed in the database; no cut-off is given here.

Key:
[1] = target: T1, GABA-A receptor; anion channel (Homo sapiens) (UniProt P14867+P47870+P18507+P28472+P48169+Q99928+Q9UN88+P34903+O00591+O14764+Q8N1C3+P18505+P78334+P47869+P31644+Q16445); assay: Inhibition of GABAA receptor (unknown origin) at 10 uM in presence of muscimol relative to control; assay type: protein-complex assay
Method in brief: (§1)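 Part of a 98-target external biochemical selectivity panel that used radioligand/receptor binding-type assays. Compound tested once at 10 µM. Results are reported as % inhibition versus control; negative values mean stimulation of receptor activity.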

Mus musculus [2] = assay: Antipsychotic activity in C57BL/6N mouse assessed as increase in c-fos positive cells in frontal cortex at 30 mg/kg, po measured for 2 hrs by immunohistochemistry analysis; assay type: functional, organism-based
[3] = target: G-protein coupled receptor 52 (Homo sapiens, UniProt Q9Y2T5); assay: Agonist activity at human GPR52 expressed in CHO cells assessed as increase in intracellular cAMP level upto 10 uM incubated for 30 mins by Alphascreen assay; assay type: functional, cell-based
Method in brief: (§2)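 CHO cells stably expressing human, mouse or rat GPR52, plus naïve CHO cells, at 10,000 cells/well. Stimulated in cAMP assay buffer for 30 min at 37 °C. Intracellular cAMP read by AlphaScreen.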

[4] = target: Estrogen receptor (Homo sapiens) (UniProt P03372); assay: Inhibition of Estrogen ERalpha receptor (unknown origin) at 10 uM relative to control; method in brief: as §1
[5] = target: D(2) dopamine receptor (Homo sapiens) (UniProt P14416); assay: Inhibition of Dopamine D2 receptor (unknown origin) at 10 uM relative to control; method in brief: as §1
[6] = target: G-protein coupled receptor 52 (Mus musculus, UniProt P0C5J4); assay: Agonist activity at mouse GPR52 expressed in CHO cells assessed as increase in intracellular cAMP level incubated for 30 mins by Alphascreen assay; assay type: functional, cell-based; method in brief: as §2
[7] = target: Coagulation factor X (Homo sapiens) (UniProt P00742); assay: Inhibition of factor Xa (unknown origin) at 10 uM relative to control
Method in brief: (§3)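 Binding and enzyme panel run by an outside contractor against receptors, ion channels and enzymes. Each assay used a single 10 μM test concentration, and results are expressed as percent inhibition. A negative value means stimulation of receptor activity or activation of enzyme activity.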

[8] = target: cGMP-specific 3',5'-cyclic phosphodiesterase (Homo sapiens) (UniProt O76074); assay: Inhibition of PDE5 (unknown origin) at 10 uM relative to control
Method in brief: (§4)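 Enzyme activity assays from the same 98-target biochemical panel. Single test concentration of 10 µM. Read-out is % inhibition of enzyme activity relative to control; negative percentages indicate activation of the enzyme.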

[9] = target: T1, GABA-A receptor; anion channel (Homo sapiens); assay: Inhibition of GABAA receptor (unknown origin) at 10 uM relative to control; assay type: protein-complex assay; method in brief: as §1
[10] = target: Phosphodiesterase 6 (Homo sapiens) (UniProt Q13956+P18545+P35913+O43924+P16499+P51160); assay: Inhibition of PDE6 (unknown origin) at 10 uM relative to control; assay type: protein assay; method in brief: as §4
[11] = target: T2, G protein-coupled receptor 52 (Rattus norvegicus) (UniProt A0A8I5ZQK1); assay: Agonist activity at GPR52 in rat Striatal neuron assessed as increase in CREB phosphorylation […] by Alphascreen assay; assay type: cell-based; conditions: filed as agonist
[12] = target: Prostaglandin G/H synthase 1 (Homo sapiens) (UniProt P23219); assay: Inhibition of COX-1 (unknown origin) at 10 uM relative to control
Method in brief: (§5)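 Single-point screen at 10 μM across receptor, ion channel and enzyme binding or activity assays. Expressed as percent inhibition versus control; negative values denote stimulation.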

[13] = target: Growth hormone secretagogue receptor type 1 (Homo sapiens) (UniProt Q92847); assay: Inhibition of Growth hormone secretagogue receptor (unknown origin) at 10 uM relative to control; method in brief: as §1
[14] = target: G-protein coupled receptor 52 (Mus musculus) (UniProt P0C5J4); assay: […] agonist activity at GPR52 in ICR mouse assessed as increase in DARPP-32 phosphorylation at thr34 residue upto 1 uM incubated for 5 mins; assay type: functional
Method in brief: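 Acute 500 μm coronal NAc slices from male ICR mice (8–10 weeks) recovered 60 min at 30 °C in oxygenated Krebs-HCO3 pH 7.4 (adenosine deaminase for first 30 min). Exposed 5 min to 0.01–1 μM, frozen, denatured in 1% SDS with 50 mM NaF. Phospho-Thr34 and total DARPP32 quantified by Western blot densitometry; n = 9.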

Mus musculus [15] = assay: Antipsychotic activity in C57BL/6N mouse assessed as increase in c-fos positive cells in dorsomedial striatum at 30 mg/kg, po measured for 2 hrs by immunohistochemistry analysis; assay type: functional, organism-based
Mus musculus [16] = assay: Antipsychotic activity in C57BL/6N mouse assessed as increase in c-fos positive cells in nucleus accumbens at 30 mg/kg, po measured for 2 hrs by immunohistochemistry analysis; assay type: functional, organism-based
Mus musculus [17] = assay: Antipsychotic activity in C57BL/6N mouse assessed as increase in c-fos positive cells in medial prefrontal cortex at 30 mg/kg, po measured for 2 hrs by immunohistochemistry analysis; assay type: functional, organism-based
Mus musculus [18] = assay: Antipsychotic activity in GPR52 knockout mouse assessed as increase in phosphorylated CREB level in striatum at 30 mg/kg, po incubated for 60 mins by ELISA analysis; assay type: functional, organism-based
[19] = target: Mu-type opioid receptor (Homo sapiens) (UniProt P35372); assay: Inhibition of mu opioid receptor (unknown origin) at 10 uM relative to control; method in brief: as §3
[20] = target: Protein kinase C (PKC) (Homo sapiens) (UniProt O94806+P41743+P17252+P05129+Q05655+P05771+Q05513+Q02156+P24723+Q15139+Q04759); assay: Inhibition of Protein kinase C (unknown origin) at 10 uM relative to control; assay type: protein assay; method in brief: as §4
[21] = target: T2, G protein-coupled receptor 52 (Rattus norvegicus); assay: Agonist activity at rat GPR52 expressed in CHO cells assessed as increase in intracellular cAMP level upto 10 uM incubated for 30 mins by Alphascreen assay; assay type: cell-based; method in brief: as §2
Rattus norvegicus = assay: Pro-cognitive activity in Long-Evans rat at10 mg/kg, po measured after 1 hr by radial arm maze test; assay type: functional, organism-based; conditions: dose 10.0 mg/kg
Method in brief: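 Male Long-Evans rats (9 weeks) were trained on the radial arm maze until they made fewer than two errors on two consecutive days. Errors were re-entries into arms or uneaten pellets, within 5 min. Oral 10 mg/kg or vehicle was given 1 h pretest, and MK-801 0.08 mg/kg s.c. or saline 30 min pretest. Scoring was blinded. n = 8–14.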

[22] = target: Substance-P receptor (Homo sapiens) (UniProt P25103); assay: Inhibition of Tachykinin NK1 receptor (unknown origin) at 10 uM relative to control; method in brief: as §3
[23] = target: Voltage-gated L-type calcium channel (Homo sapiens, UniProt O60840+Q01668+Q13698+Q13936); assay: Inhibition of Calcium channel L-type (unknown origin) at 10 uM in presence of dihydropyridine relative to control; assay type: protein assay; conditions: probe dihydropyridine; method in brief: as §5
[24] = target: Type-1 angiotensin II receptor (Homo sapiens) (UniProt P30556); assay: Inhibition of AT1 receptor (unknown origin) at 10 uM relative to control; method in brief: as §5
Sequence of Type-1 angiotensin II receptor (Homo sapiens) (P30556 whole entry): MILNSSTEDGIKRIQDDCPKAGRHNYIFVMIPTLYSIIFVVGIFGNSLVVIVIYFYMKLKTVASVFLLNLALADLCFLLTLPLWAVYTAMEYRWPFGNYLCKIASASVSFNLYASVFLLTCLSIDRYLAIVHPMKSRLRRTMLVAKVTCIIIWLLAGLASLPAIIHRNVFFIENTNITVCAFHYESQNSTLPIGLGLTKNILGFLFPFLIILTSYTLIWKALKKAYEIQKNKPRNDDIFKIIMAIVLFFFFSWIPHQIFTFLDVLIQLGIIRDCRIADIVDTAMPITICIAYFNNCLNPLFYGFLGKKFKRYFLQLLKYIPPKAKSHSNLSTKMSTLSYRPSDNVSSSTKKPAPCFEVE

T2 sequence (A0A8I5ZQK1 as listed by the source): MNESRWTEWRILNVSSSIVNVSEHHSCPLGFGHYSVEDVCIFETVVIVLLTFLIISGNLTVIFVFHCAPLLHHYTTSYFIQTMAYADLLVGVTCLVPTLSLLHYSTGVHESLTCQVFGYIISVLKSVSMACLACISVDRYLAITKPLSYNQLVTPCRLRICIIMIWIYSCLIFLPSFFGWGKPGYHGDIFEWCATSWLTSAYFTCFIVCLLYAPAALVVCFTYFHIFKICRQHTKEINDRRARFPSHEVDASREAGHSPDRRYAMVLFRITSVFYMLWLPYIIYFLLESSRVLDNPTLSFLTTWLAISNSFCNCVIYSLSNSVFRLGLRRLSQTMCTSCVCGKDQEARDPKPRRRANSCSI
Sequence of D(2) dopamine receptor (Homo sapiens) (P14416 whole entry): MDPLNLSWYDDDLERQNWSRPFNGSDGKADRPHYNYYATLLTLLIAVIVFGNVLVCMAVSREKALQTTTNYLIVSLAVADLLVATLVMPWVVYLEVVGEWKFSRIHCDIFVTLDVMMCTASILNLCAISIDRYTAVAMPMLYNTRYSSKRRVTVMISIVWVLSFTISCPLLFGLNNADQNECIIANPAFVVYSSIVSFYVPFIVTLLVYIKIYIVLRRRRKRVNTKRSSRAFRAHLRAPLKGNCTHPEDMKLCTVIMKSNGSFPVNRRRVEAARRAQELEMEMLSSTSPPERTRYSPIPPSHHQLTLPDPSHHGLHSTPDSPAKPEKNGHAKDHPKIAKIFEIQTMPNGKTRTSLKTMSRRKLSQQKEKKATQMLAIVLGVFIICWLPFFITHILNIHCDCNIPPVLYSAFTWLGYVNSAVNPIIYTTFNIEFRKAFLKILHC
Sequence of Growth hormone secretagogue receptor type 1 (Homo sapiens) (Q92847 whole entry): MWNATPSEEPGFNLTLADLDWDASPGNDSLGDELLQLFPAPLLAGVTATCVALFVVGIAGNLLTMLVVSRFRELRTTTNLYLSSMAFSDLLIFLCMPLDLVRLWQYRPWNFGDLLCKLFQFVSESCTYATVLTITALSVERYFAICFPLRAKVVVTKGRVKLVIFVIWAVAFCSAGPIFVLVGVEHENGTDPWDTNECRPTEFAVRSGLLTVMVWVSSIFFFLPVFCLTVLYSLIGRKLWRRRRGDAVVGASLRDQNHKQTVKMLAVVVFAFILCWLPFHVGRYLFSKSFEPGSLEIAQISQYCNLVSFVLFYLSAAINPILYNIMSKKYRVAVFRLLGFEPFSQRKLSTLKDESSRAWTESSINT
Sequence of Mu-type opioid receptor (Homo sapiens) (P35372 whole entry): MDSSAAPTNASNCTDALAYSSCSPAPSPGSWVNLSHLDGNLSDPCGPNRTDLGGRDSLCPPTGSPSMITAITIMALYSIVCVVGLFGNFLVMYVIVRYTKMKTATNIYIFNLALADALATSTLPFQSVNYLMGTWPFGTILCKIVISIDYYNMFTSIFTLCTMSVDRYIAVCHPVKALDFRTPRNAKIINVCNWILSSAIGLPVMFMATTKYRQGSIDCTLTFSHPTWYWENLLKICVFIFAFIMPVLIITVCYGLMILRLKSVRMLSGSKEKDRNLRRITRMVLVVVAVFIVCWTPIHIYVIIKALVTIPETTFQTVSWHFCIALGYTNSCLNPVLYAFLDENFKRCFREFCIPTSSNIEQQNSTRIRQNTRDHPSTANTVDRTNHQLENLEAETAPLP
Sequence of Substance-P receptor (Homo sapiens) (P25103 whole entry): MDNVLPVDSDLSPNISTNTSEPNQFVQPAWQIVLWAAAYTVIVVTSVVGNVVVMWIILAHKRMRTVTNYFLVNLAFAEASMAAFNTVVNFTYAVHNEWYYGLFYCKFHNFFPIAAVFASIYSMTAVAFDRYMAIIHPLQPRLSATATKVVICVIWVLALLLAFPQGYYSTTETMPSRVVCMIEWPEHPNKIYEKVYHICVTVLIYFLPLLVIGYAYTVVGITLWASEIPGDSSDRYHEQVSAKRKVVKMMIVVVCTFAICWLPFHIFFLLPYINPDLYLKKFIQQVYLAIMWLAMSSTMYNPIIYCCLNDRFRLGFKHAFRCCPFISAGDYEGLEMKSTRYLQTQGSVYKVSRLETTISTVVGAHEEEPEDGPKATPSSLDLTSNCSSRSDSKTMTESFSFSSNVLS
Sequence of G-protein coupled receptor 52 (Mus musculus, UniProt P0C5J4) (P0C5J4 whole entry): as the sequence (A0A8I5ZQK1 as listed by the source) above, with V14M, D250E, Q333E, G342A, R348Q counted along it
Sequence of G-protein coupled receptor 52 (Mus musculus) (P0C5J4 whole entry): as the sequence (A0A8I5ZQK1 as listed by the source) above, with V14M, D250E, Q333E, G342A, R348Q counted along it
Sequence of Estrogen receptor (Homo sapiens) (P03372 whole entry): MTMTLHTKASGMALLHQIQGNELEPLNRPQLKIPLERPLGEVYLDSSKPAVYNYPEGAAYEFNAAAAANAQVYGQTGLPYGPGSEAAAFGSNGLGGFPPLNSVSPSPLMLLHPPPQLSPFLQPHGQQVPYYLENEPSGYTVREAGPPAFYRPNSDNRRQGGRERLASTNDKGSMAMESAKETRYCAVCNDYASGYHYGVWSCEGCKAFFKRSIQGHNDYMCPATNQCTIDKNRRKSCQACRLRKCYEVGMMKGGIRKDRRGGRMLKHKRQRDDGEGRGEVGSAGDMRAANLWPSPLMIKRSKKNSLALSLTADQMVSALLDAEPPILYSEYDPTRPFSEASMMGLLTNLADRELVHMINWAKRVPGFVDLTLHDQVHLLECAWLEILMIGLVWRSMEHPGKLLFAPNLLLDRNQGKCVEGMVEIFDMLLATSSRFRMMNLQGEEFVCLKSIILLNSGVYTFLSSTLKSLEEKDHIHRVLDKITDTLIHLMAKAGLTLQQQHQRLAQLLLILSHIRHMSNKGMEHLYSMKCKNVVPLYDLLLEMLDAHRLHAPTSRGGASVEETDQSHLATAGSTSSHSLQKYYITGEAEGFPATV
Sequence of Coagulation factor X (Homo sapiens) (P00742 41-179 limits assumed): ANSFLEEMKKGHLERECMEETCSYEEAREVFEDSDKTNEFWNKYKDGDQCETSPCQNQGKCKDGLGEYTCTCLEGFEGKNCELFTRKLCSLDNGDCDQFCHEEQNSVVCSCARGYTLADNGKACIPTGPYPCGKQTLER
Sequence of Coagulation factor X (Homo sapiens) (P00742 235-488 limits assumed): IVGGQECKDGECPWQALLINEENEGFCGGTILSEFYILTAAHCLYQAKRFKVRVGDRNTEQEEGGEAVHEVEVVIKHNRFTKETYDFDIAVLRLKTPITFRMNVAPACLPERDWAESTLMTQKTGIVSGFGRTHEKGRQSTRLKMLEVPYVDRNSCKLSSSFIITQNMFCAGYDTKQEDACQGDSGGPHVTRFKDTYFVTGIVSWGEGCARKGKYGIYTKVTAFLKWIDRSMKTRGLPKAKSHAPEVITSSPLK
Sequence of Prostaglandin G/H synthase 1 (Homo sapiens) (P23219 whole entry): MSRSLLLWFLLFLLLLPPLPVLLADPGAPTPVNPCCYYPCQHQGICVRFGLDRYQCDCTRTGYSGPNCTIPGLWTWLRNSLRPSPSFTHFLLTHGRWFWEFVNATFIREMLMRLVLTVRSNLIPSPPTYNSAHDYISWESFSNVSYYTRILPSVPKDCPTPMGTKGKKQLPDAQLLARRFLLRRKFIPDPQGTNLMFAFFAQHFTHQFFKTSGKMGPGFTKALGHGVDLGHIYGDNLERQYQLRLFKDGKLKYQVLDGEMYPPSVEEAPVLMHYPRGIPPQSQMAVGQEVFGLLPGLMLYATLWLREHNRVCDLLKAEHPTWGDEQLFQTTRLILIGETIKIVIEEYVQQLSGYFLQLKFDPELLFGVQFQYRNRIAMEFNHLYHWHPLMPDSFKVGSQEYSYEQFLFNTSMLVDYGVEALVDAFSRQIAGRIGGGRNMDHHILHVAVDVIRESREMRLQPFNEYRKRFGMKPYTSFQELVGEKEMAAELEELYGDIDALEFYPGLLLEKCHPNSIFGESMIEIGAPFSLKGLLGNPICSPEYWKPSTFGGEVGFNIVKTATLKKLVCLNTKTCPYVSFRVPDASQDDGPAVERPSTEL
Sequence of G-protein coupled receptor 52 (Homo sapiens, UniProt Q9Y2T5) (Q9Y2T5 whole entry): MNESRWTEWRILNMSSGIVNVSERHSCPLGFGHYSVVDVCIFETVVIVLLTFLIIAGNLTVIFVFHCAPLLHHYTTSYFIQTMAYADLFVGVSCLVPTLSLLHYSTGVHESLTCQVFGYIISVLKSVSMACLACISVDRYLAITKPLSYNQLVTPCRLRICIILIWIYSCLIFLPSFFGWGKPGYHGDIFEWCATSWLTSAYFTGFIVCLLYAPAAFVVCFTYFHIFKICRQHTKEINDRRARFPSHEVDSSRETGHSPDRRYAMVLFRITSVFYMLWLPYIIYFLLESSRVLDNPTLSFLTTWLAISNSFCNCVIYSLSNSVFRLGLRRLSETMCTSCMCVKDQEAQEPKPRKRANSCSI

## Cc1cc(-n2nc(Cc3cc(F)cc(C(F)(F)F)c3)nc2C)ccc1C(N)=O [TP-024]
[1]
  inhibition: -1%
Mus musculus [2]
  Activity: Active
[3]
  Activity: inactive
[4]
  inhibition: -9%
[5]
  inhibition: 5%
[6]
  EC50: 141 nM
[7]
  inhibition: -4%
[8]
  inhibition: 24%
[9]
  inhibition: 2%
[10]
  inhibition: 17%
[11]
  Activity: Active
[12]
  inhibition: -1%
[13]
  inhibition: 0%
[14]
  Activity: Active
Mus musculus [15]
  Activity: Active
Mus musculus [16]
  Activity: Active
Mus musculus [17]
  Activity: Active
Mus musculus [18]
  Activity: inactive
[19]
  inhibition: -10%
[20]
  inhibition: -5%
[21]
  Activity: inactive
Rattus norvegicus
  Activity: Active
[22]
  inhibition: 4%
[23]
  inhibition at 10 µM: -2%
[24]
  inhibition: 9%
